assay: Octanol/water partition co-efficient, log P of compound by UV-spectrophotometry-based shake-flask method; type: physicochemical; conditions: not given
Method in brief: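 Shake-flask partition between octanol and water, each pre-saturated with the other phase for at least 24 h. Compound dissolved at 10 mM in water-saturated octanol; water/octanol volume ratio set from preliminary runs according to polarity. Phases centrifuged 3000 rpm, 5 min. Diluted octanol phase read by UV absorbance at λmax, absorbance kept within 0.2-1. Water concentration obtained by difference; log P from the volume ratio. Triplicates.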

Row | Structure (SMILES) | logP
1 | Cc1ccc(Br)cc1 | 2.91
2 | Cc1ccc(C#N)cc1 | 2
3 | COc1ccc(C)cc1 | 2.67
4 | CN1C(=O)c2ccccc2C1=O | 1.33
5 | C[S+]([O-])c1ccc([N+](=O)[O-])cc1 (centres undefined) | 0.49
6 | N#Cc1ccc(C(F)F)cc1 | 1.75
7 | O=[N+]([O-])c1ccc(C(F)F)cc1 | 2.12
8 | C[S+]([O-])CCc1ccccc1 (centres undefined) | 0.63
9 | CSCCc1ccccc1 | 2.95
10 | O=[N+]([O-])c1ccc(S(=O)(=O)C(F)F)cc1 | 1.7
11 | O=[N+]([O-])c1ccc([S+]([O-])C(F)F)cc1 (centres undefined) | 1.37
12 | COCCc1ccccc1 | 2.23
13 | CS(=O)(=O)CCc1ccccc1 | 0.82
14 | O=C1c2ccccc2C(=O)N1C(F)F | 1.53
15 | CS(=O)(=O)c1ccc([N+](=O)[O-])cc1 | 0.61
16 | Cc1ccc([N+](=O)[O-])cc1 [4-NITROTOLUENE] | 2.35
17 | COC(=O)c1ccccc1 [METHYL BENZOATE] | 2.27
18 | Cc1ccc(C)cc1 [P-XYLENE] | 3.08

Continued, values first:

Row | logP | Structure (SMILES)
19 | 2.78 | FC(F)c1ccc(Br)cc1
20 | 2.4 | FC(F)c1ccccc1
21 | 1.42 | [O-][S+](CCc1ccccc1)C(F)F (centres undefined)
22 | 2.94 | Cc1ccc(C(F)F)cc1
23 | 1.87 | O=S(=O)(CCc1ccccc1)C(F)F
24 | 3.16 | FC(F)OCCc1ccccc1
25 | 3.02 | FC(F)CCc1ccccc1
26 | 3.16 | FC(F)SCCc1ccccc1
27 | 2.66 | O=C(OC(F)F)c1ccccc1
28 | 2.61 | COc1ccc(C(F)F)cc1

assay: Lipophilicity, log P of the compound; type: physicochemical; conditions: octanol/water
Method in brief: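 Shake-flask partition between mutually pre-saturated octanol and water (at least 24 h pre-saturation). Compound dissolved at 10 mM in water-saturated octanol; water/octanol volume ratio set by preliminary runs according to polarity. Phases centrifuged 3000 rpm, 5 min; diluted octanol aliquot read by UV absorbance at λmax (range 0.2-1). Water concentration obtained by difference; log P from volume ratio; triplicates.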

Row | Structure (SMILES) | logP
29 | CCCc1ccccc1 | 3.7
